Values belong to the compound of their own block, whether it stands above or below them.
Columns and labels:
[1] = biological target: T1, Tyrosyl-DNA phosphodiesterase 1 (Homo sapiens, UniProt Q9NUW8); test: Inhibition of recombinant Tdp1 (unknown origin) using 5'-(5,6 FAM-aac gtc agg gtc ttc c-BHQ1)-3' as substrate measured every 55 secs for 8 mins by fluorimetric assay
[2] = Cytotoxicity against human A549 cells after 72 hrs by MTT assay; type: cell-based
How it was run: (§1)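 Cells seeded at ~2000 per well and grown 24 h at 37 °C, 5% CO2 in IMDM with 10% FBS plus penicillin/streptomycin. Then exposed to the compound (1 to 100 µM) for 72 h. Viability read by MTT as A570 versus DMSO control. CC50 interpolated from the dose-response curve. Mean ± SD of triplicates.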

[3] = Cytotoxicity against HEK293 cells after 72 hrs by MTT assay; type: cell-based; details: human; how it was run: as §1
Tdp1 [4] = test: Selectivity index, ratio of CC50 for human A549 cells to IC50 for recombinant Tdp1 (unknown origin) using 5'-(5,6 FAM-aac gtc agg gtc ttc c-BHQ1)-3' as substrate; type: toxicity; details: A549 cells (CC50) and recombinant Tdp1 (IC50), probe 5'-(5,6 FAM-aac gtc agg gtc ttc c-BHQ1)-3'
Tdp1 [5] = test: Selectivity index, ratio of CC50 for HEK293 cells to IC50 for recombinant Tdp1 (unknown origin) using 5'-(5,6 FAM-aac gtc agg gtc ttc c-BHQ1)-3' as substrate; type: toxicity; details: human, HEK293 cells (CC50) and recombinant Tdp1 (IC50), probe 5'-(5,6 FAM-aac gtc agg gtc ttc c-BHQ1)-3'
A549 [6] = test: Potentiation of topotecan-induced cytotoxicity against human A549 cells assessed as topotecan CC50 at 1 uM after 72 hrs by MTT assay (reference value: 111 +/- 27 nM); type: functional; details: A549, 72 h
A549 [7] = test: Potentiation of topotecan-induced cytotoxicity against human A549 cells assessed as fold reduction in topotecan CC50 at 1 uM after 72 hrs by MTT assay relative to topotecan alone; type: functional
How it was run: (§2)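 A-549 or HEK-293 cells (~2000/well) preincubated 24 h at 37 °C in IMDM with 10% FBS, penicillin/streptomycin, 5% CO2. Then treated with varied topotecan concentrations with or without inhibitor at 1 µM for 72 h. Viability read by MTT (A570) against DMSO control. Topotecan CC50 interpolated from dose-response curves, mean ± SD of triplicates.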

HEK293 = test: Potentiation of topotecan-induced cytotoxicity against HEK293 cells assessed as fold reduction in topotecan CC50 at 1 uM after 72 hrs by MTT assay relative to topotecan alone; type: cell-based; details: human, hek293, 72 h; how it was run: as §2
[8] = biological target: T1, Tyrosyl-DNA phosphodiesterase 1; test: Inhibition of recombinant Tdp1 (unknown origin) using 5'-([32P]-aac gtc agg gtc ttc c-tyrosine)-3' as substrate measured after 5 mins by electrophoresis method
[9] = biological target: T1, Tyrosyl-DNA phosphodiesterase 1; test: Inhibition of recombinant Tdp1 (unknown origin) using 5'-([32P]-aac gtc agg gtc ttc c-BHQ1)-3' as substrate measured after 20 mins by electrophoresis method

T1 sequence (Q9NUW8 whole entry): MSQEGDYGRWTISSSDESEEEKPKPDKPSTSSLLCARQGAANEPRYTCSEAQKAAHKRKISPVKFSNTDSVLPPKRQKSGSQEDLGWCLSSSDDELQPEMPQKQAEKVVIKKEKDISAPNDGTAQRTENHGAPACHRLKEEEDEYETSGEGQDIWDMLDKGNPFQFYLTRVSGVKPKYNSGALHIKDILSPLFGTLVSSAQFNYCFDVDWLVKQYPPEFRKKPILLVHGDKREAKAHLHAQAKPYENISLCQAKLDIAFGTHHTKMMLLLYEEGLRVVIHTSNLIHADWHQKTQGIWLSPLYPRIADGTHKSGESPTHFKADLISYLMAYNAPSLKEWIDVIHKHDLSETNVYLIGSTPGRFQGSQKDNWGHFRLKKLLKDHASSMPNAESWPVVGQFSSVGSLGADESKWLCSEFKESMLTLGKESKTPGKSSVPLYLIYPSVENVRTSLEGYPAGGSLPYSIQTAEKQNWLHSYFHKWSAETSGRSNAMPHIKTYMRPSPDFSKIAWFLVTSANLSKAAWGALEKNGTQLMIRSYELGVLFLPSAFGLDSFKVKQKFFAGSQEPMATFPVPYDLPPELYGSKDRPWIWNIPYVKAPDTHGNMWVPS

Structure (SMILES): CC(=O)C1=C(O)C=C2Oc3c4c(c(C)c(O)c3[C@@]2(C)C1=O)O/C(=C\c1cc(Br)cs1)C4=O
IC50 [1]: 600 nM

Structure (SMILES): CC(=O)C1=C(O)C=C2Oc3c4c(c(C)c(O)c3[C@@]2(C)C1=O)O/C(=C\c1sccc1C)C4=O
IC50 [1]: 630 nM

Structure (SMILES): CC(=O)C1=C(O)C=C2Oc3c4c(c(C)c(O)c3[C@@]2(C)C1=O)O/C(=C\c1ccco1)C4=O
IC50 [1]: 5500 nM

Structure (SMILES): CC(=O)C1=C(O)C=C2Oc3c4c(c(C)c(O)c3[C@@]2(C)C1=O)O/C(=C\c1ccccn1)C4=O
IC50 [1]: 860 nM

Structure (SMILES): CC(=O)C1=C(O)C=C2Oc3c4c(c(C)c(O)c3[C@@]2(C)C1=O)O/C(=C\C1CCCCC1)C4=O
IC50 [1]: > 15000 nM

Structure (SMILES): CC(=O)C1=C(O)C=C2Oc3c4c(c(C)c(O)c3[C@@]2(C)C1=O)O/C(=C\c1cc(Br)cc(Br)c1)C4=O
IC50 [1]: 530 nM
IC50 [8]: 4000 nM
IC50 [9]: 640 nM

Structure (SMILES): CC(=O)C1=C(O)C=C2Oc3c4c(c(C)c(O)c3[C@@]2(C)C1=O)O/C(=C\c1ccc(C)s1)C4=O
IC50 [1]: 840 nM

Structure (SMILES): CC(=O)C1=C(O)C=C2Oc3c4c(c(C)c(O)c3[C@@]2(C)C1=O)O/C(=C\c1ccc(Cl)cc1)C4=O
IC50 [1]: 1220 nM

Structure (SMILES): CC(=O)C1=C(O)C=C2Oc3c4c(c(C)c(O)c3[C@@]2(C)C1=O)O/C(=C\c1cccnc1)C4=O
IC50 [1]: 450 nM

Structure (SMILES): CC(=O)C1=C(O)C=C2Oc3c4c(c(C)c(O)c3[C@@]2(C)C1=O)O/C(=C\c1ccoc1)C4=O
IC50 [1]: 6730 nM

Structure (SMILES): CC(=O)C1=C(O)C=C2Oc3c4c(c(C)c(O)c3[C@@]2(C)C1=O)O/C(=C\c1ccc(F)cc1)C4=O
IC50 [1]: 980 nM

Structure (SMILES): CC(=O)C1=C(O)C=C2Oc3c4c(c(C)c(O)c3[C@@]2(C)C1=O)O/C(=C\c1ccc(Br)cc1)C4=O
CC50 at 72 h [2]: 10000 nM
CC50 at 72 h [3]: 14600 nM
selectivity ratio (Tdp1 [4]): 66.7
selectivity ratio (Tdp1 [5]): 97.3
CC50 (A549 [6]): 162 nM

Structure (SMILES): CC(=O)C1=C(O)C=C2Oc3c4c(c(C)c(O)c3[C@@]2(C)C1=O)O/C(=C\c1cccs1)C4=O
IC50 [1]: 900 nM

Structure (SMILES): CC(=O)C1=C(O)C=C2Oc3c4c(c(C)c(O)c3[C@@]2(C)C1=O)O/C(=C\c1ccccc1)C4=O
IC50 [1]: 720 nM

Structure (SMILES): CC(=O)C1=C(O)C=C2Oc3c4c(c(C)c(O)c3[C@@]2(C)C1=O)O/C(=C\c1ccc(O)cc1)C4=O
IC50 [1]: 1590 nM

Structure (SMILES): COc1ccc(/C=C2\Oc3c(C)c(O)c4c(c3C2=O)OC2=CC(O)=C(C(C)=O)C(=O)[C@@]24C)cc1OC
IC50 [1]: 1020 nM

Structure (SMILES): CC(=O)C1=C(O)C=C2Oc3c4c(c(C)c(O)c3[C@@]2(C)C1=O)O/C(=C\c1ccncc1)C4=O
IC50 [1]: 810 nM

Structure (SMILES): CC(=O)C1=C(O)C=C2Oc3c4c(c(C)c(O)c3[C@@]2(C)C1=O)O/C(=C\c1ccc[nH]1)C4=O
IC50 [1]: 3650 nM

Structure (SMILES): CC(=O)C1=C(O)C=C2Oc3c4c(c(C)c(O)c3[C@@]2(C)C1=O)O/C(=C\c1ccsc1)C4=O
IC50 [1]: 3300 nM

The remaining compounds from weak to strong by IC50 [1], led by results:

IC50 [1]: 390 nM
Structure (SMILES): COc1ccccc1/C=C1\Oc2c(C)c(O)c3c(c2C1=O)OC1=CC(O)=C(C(C)=O)C(=O)[C@@]13C

IC50 [1]: 340 nM
Structure (SMILES): COc1ccc(/C=C2\Oc3c(C)c(O)c4c(c3C2=O)OC2=CC(O)=C(C(C)=O)C(=O)[C@@]24C)cc1
CC50 at 72 h [2]: 8300 nM
CC50 at 72 h [3]: 15800 nM
selectivity ratio (Tdp1 [4]): 24.4
selectivity ratio (Tdp1 [5]): 46.5
CC50 (A549 [6]): 90 nM

IC50 [1]: 340 nM
Structure (SMILES): COc1ccc(/C=C2\Oc3c(C)c(O)c4c(c3C2=O)OC2=CC(O)=C(C(C)=O)C(=O)[C@@]24C)c(OC)c1OC
CC50 at 72 h [2]: 4600 nM
CC50 at 72 h [3]: 20000 nM
selectivity ratio (Tdp1 [4]): 13.5
selectivity ratio (Tdp1 [5]): 58.8
CC50 (A549 [6]): 48 nM
fold change (FC) (A549 [7]): 2

IC50 [1]: 232 nM
Structure (SMILES): CC(=O)C1=C(O)C=C2Oc3c4c(c(C)c(O)c3[C@@]2(C)C1=O)O/C(=C\c1cccc(Br)c1)C4=O
CC50 at 72 h [2]: 11400 nM
CC50 at 72 h [3]: 14500 nM
selectivity ratio (Tdp1 [4]): 49.1
selectivity ratio (Tdp1 [5]): 62.5
CC50 (A549 [6]): 132 nM

IC50 [1]: 230 nM
Structure (SMILES): CC(=O)C1=C(O)C=C2Oc3c4c(c(C)c(O)c3[C@@]2(C)C1=O)O/C(=C\c1ccccc1Br)C4=O
CC50 at 72 h [2]: 4560 nM
CC50 at 72 h [3]: 15900 nM
selectivity ratio (Tdp1 [4]): 19.8
selectivity ratio (Tdp1 [5]): 69.1
CC50 (A549 [6]): 48 nM
fold change (FC) (A549 [7]): 2

IC50 [1]: 160 nM
Structure (SMILES): CC(=O)C1=C(O)C=C2Oc3c4c(c(C)c(O)c3[C@@]2(C)C1=O)O/C(=C\c1ccc(C)o1)C4=O
CC50 at 72 h [2]: > 50000 nM
CC50 at 72 h [3]: > 50000 nM
selectivity ratio (Tdp1 [4]): > 300
selectivity ratio (Tdp1 [5]): > 300
CC50 (A549 [6]): 40 nM
fold change (FC) (A549 [7]): 2

IC50 [1]: 81 nM
Structure (SMILES): CC(=O)C1=C(O)C=C2Oc3c4c(c(C)c(O)c3[C@]2(C)C1=O)O/C(=C\c1ccc(Br)s1)C4=O

IC50 [1]: 64 nM
Structure (SMILES): CC(=O)C1=C(O)C=C2Oc3c4c(c(C)c(O)c3[C@]2(C)C1=O)O/C(=C\c1cc(C(C)(C)C)cc(C(C)(C)C)c1O)C4=O

IC50 [1]: 63 nM
Structure (SMILES): CC(=O)C1=C(O)C=C2Oc3c4c(c(C)c(O)c3[C@@]2(C)C1=O)O/C(=C\c1ccc(Br)s1)C4=O
CC50 at 72 h [2]: 8700 nM
CC50 at 72 h [3]: 15700 nM
selectivity ratio (Tdp1 [4]): 138
selectivity ratio (Tdp1 [5]): 249
CC50 (A549 [6]): 47 nM
fold change (FC) (A549 [7]): 2
fold change (FC) (HEK293): 2 to 4

IC50 [1]: 25 nM
Structure (SMILES): CC(=O)C1=C(O)C=C2Oc3c4c(c(C)c(O)c3[C@@]2(C)C1=O)O/C(=C\c1cc(C(C)(C)C)cc(C(C)(C)C)c1O)C4=O
CC50 at 72 h [2]: 6800 nM
CC50 at 72 h [3]: 14500 nM
selectivity ratio (Tdp1 [4]): 272
CC50 (A549 [6]): 558 nM
